Measured values reported in ChEMBL document CHEMBL3046693, “Discovery and characterization of sulfoxaflor, a novel insecticide targeting sap-feeding pests” (J Agric Food Chem, 2011).
Values after ≈ are worked out from the molar mass of the structure shown. Active and inactive are the calls of the source. The calls are words filed in the database; no cut-off is given here.

Key:
[1] = system: Aphis gossypii; test: Insecticidal activity against Aphis gossypii (cotton aphid) DAS lab strain by leaf disk bioassay; format: functional; conditions: foliar
[2] = system: Myzus persicae; test: Insecticidal activity against drug resistant Myzus persicae R-4013A (green peach aphid) by leaf disk bioassay; format: functional; conditions: foliar
[3] = system: Myzus persicae; test: Insecticidal activity against Myzus persicae S-USIL (green peach aphid) by leaf disk bioassay; format: functional; conditions: foliar
[4] = system: Myzus persicae; test: Insecticidal activity against Myzus persicae (green peach aphid) DAS lab strain by leaf disk bioassay; format: functional; conditions: foliar
[5] = system: Bemisia tabaci; test: Insecticidal activity against Bemisia tabaci S-4971BT1 (sweet potato whitefly) by leaf disk bioassay; format: functional; conditions: S-4971BT1, foliar
[6] = system: Bemisia tabaci; test: Insecticidal activity against rothamsted-resistant Bemisia tabaci Q-biotype R-4971BT9 (sweet potato whitefly) by leaf disk bioassay; format: functional; conditions: Q-biotype R-4971BT9, foliar
[7] = system: Bemisia tabaci; test: Insecticidal activity against rothamsted-resistant Bemisia tabaci R-4991BT1 (sweet potato whitefly) by leaf disk bioassay; format: functional; conditions: R-4991BT1, foliar
[8] = system: Bemisia tabaci; test: Insecticidal activity against DAS-susceptible Bemisia tabaci S-4971BT1 (sweet potato whitefly) by leaf disk bioassay; format: functional; conditions: S-4971BT1, foliar
[9] = system: Bemisia tabaci; test: Insecticidal activity against DAS insecticide-resistant Bemisia tabaci B-biotype R-PBI (sweet potato whitefly) by leaf disk bioassay; format: functional; conditions: foliar
[10] = system: Bemisia tabaci; test: Insecticidal activity against drug sensitive Bemisia tabaci DAS (sweet potato whitefly) lab strain by leaf disk bioassay; format: functional; conditions: foliar
[11] = system: Bemisia tabaci; test: Insecticidal activity against Bemisia tabaci DAS (sweet potato whitefly) lab strain by leaf disk bioassay; format: functional; conditions: foliar
[12] = system: Drosophila melanogaster; test: Activation of Drosophila melanogaster nicotinic acetylcholine receptor alpha2 expressed in Xenopus laevis co-expressing chicken nicotinic acetylcholine receptor beta2 subunit by electrophysiology method
Method in brief: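 Drosophila α2 cRNA co-injected with chicken β2 and C. elegans ric-3 chaperone into defolliculated X. laevis oocytes (≤50 nL at 1 ng/nL). Oocytes held singly in ND-96 (pH 7.6) at 18 °C and recorded 1-4 days after injection on an automated oocyte recording system.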

[13] = system: Myzus persicae; test: Insecticidal activity against Myzus persicae (green peach aphid) infested UV irradiated leaves of pepper plant exposed to compound at 124 ppm assessed as insect control efficacy post 7 days UV exposure relative to untreated control; format: functional
Method in brief: (§1)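 Aphid control on treated UV-exposed pepper leaves scored 3 days after infestation; four replicates per treatment and time point.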

[14] = system: Myzus persicae; test: Insecticidal activity against Myzus persicae (green peach aphid) infested UV irradiated leaves of pepper plant exposed to compound at 124 ppm assessed as insect control efficacy post 3 days UV exposure relative to untreated control; format: functional; method in brief: as §1
[15] = system: Myzus persicae; test: Insecticidal activity against Myzus persicae (green peach aphid) infested UV irradiated leaves of pepper plant exposed to compound at 124 ppm assessed as insect control efficacy post 0 day UV exposure relative to untreated control; format: functional; method in brief: as §1
[16] = system: Bemisia tabaci; test: Resistance index, ratio of LC50 for rothamsted-resistant Bemisia tabaci Q-biotype R-CHLORAKA (sweet potato whitefly) to LC50 for Bemisia tabaci SUD-S; format: functional
[17] = system: Bemisia tabaci; test: Resistance index, ratio of LC50 for rothamsted-resistant Bemisia tabaci Q-biotype R-4971BT9 (sweet potato whitefly) to LC50 for Bemisia tabaci S-4971BT1; format: functional
[18] = system: Bemisia tabaci; test: Resistance index, ratio of LC50 for drug resistant rothamsted-resistant Bemisia tabaci R-4991BT1 (sweet potato whitefly) to LC50 for DAS-susceptible Bemisia tabaci S-4971BT1; format: functional
[19] = system: Bemisia tabaci; test: Resistance index, ratio of LC50 for DAS insecticide-resistant Bemisia tabaci B-biotype R-PB (sweet potato whitefly) to LC50 for drug sensitive Bemisia tabaci DAS lab strain; format: functional
[20] = system: Myzus persicae; test: Resistance index, ratio of LC50 for drug resistant Myzus persicae R-4013A (green peach aphid) to LC50 for Myzus persicae S-USIL; format: functional
[21] = system: Bemisia tabaci; test: Insecticidal activity against rothamsted-resistant Bemisia tabaci Q-biotype R-CHLORAKA (sweet potato whitefly) by leaf disk bioassay; format: functional; conditions: foliar
[22] = system: Bemisia tabaci; test: Insecticidal activity against Bemisia tabaci SUD-S (sweet potato whitefly) by leaf disk bioassay; format: functional; conditions: foliar
[23] = system: CYP6G1; test: Drug metabolism in Drosophila melanogaster D.mel-2 cells over-expressing in CYP6G1 assessed as drug recovery measured 24 hr post dose by HPLC method; format: ADME; conditions: D.mel-2 cells over-expressing CYP6G1, read-out: Drug recovery
[24] = (§2) Drug metabolism in Drosophila melanogaster D.mel-2 cells deficient in CYP6G1 assessed as drug recovery measured 24 hr post dose by HPLC method; format: ADME; conditions: 24 h
[25] = system: Myzus persicae; test: Displacement of [3H]imidacloprid from nicotinic acetylcholine receptor in Myzus persicae (green peach aphid) homogenates by scintillation counting
Method in brief: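 Frozen (-80 °C) aphids homogenized at 4 °C in sucrose/Tris/EDTA/PMSF buffer (pH 7.2), filtered, spun 3500 rpm 15 min then 17500 rpm 20 min (4 °C). Pellet resuspended in 120 mM NaCl, 50 mM Tris (pH 7.4). ~2 nM [3H]IMI, 70 μg protein/well and competitor for 60 min at ~22 °C. Protein-started, filtration-stopped, scintillation-counted; total and filter binding measured.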

[26] = system: CYP6G1; test: as §2; format: ADME; conditions: D.mel-2 cells deficient in CYP6G1, read-out: Drug recovery
[27] = Stability assessed as half life for photolysis in UV chamber at 1000 ppm by HPLC method; format: physicochemical

| SMILES | LC50 [1] [µg/mL] | LC50 [2] [µg/mL] | LC50 [3] [µg/mL] | LC50 [4] [µg/mL] | LC50 [5] [µg/mL] | LC50 [6] [µg/mL] | LC50 [7] [µg/mL] | LC50 [8] [µg/mL] | LC50 [9] [µg/mL] | LC50 [10] [µg/mL] | LC50 [11] [µg/mL] | Activity [12] | Efficacy [13] [%] | Efficacy [14] [%] | Efficacy [15] [%] | RatioLC50 [16] | RatioLC50 [20] | LC50 [21] [µg/mL] | LC50 [22] [µg/mL] | remaining at 24 h [23] [%] | also measured |
| --- | --- | --- | --- | --- | --- | --- | --- | --- | --- | --- | --- | --- | --- | --- | --- | --- | --- | --- | --- | --- | --- |
| O=[N+]([O-])/N=C1\NCCN1Cc1ccc(Cl)nc1 [IMIDACLOPRID] | 7.8 (≈ 30.5 µM) | 15.3 (≈ 59.8 µM) | 0.896 (≈ 3.5 µM) | 0.09 (≈ 0.352 µM) | 4.4 (≈ 17.2 µM) | 4500 (≈ 17600 µM) | > 1000 | 4.4 (≈ 17.2 µM) | 174 (≈ 681 µM) | 0.2 (≈ 0.782 µM) | 0.37 (≈ 1.45 µM) | Active | 21 | 42 | 100 | >833 | 17.1 | > 1000 | 1.23 (≈ 4.81 µM) | – | RatioLC50 [17]: 1022; RatioLC50 [18]: >230; RatioLC50 [19]: 870 |
| C/C(=N\C#N)N(C)Cc1ccc(Cl)nc1 [ACETAMIPRID] | – | – | – | – | – | – | – | – | – | – | – | – | – | – | – | – | – | – | – | 0 | Drug recovery [24]: 122.7% |
| CC(c1ccc(C(F)(F)F)nc1)S(C)(=O)=NC#N (configuration not stated) [SULFOXAFLOR] | 0.2 (≈ 0.721 µM) | 1.52 (≈ 5.48 µM) | 4.13 (≈ 14.9 µM) | 0.074 (≈ 0.267 µM) | 18 (≈ 64.9 µM) | 39 (≈ 141 µM) | 28 (≈ 101 µM) | 18 (≈ 64.9 µM) | 6.4 (≈ 23.1 µM) | 2.8 (≈ 10.1 µM) | 0.85 (≈ 3.07 µM) | Active | 90 | 100 | 100 | 2.8 | 0.37 | 5 (≈ 18 µM) | 1.8 (≈ 6.49 µM) | 108 | Activity [25]: Active; remaining at 24 h [26]: 105%; half-life at 1000 ppm [27]: 88 h; RatioLC50 [17]: 2.2; RatioLC50 [18]: 1.6; RatioLC50 [19]: 2.3 |
| O=[N+]([O-])NC1=NCCN1Cc1ccc(Cl)nc1 [IMIDACLOPRID] | – | – | – | – | – | – | – | – | – | – | – | – | – | – | – | – | – | – | – | 4.5 | remaining at 24 h [26]: 115%; half-life at 1000 ppm [27]: 7 h |
| CC(c1ccc(Cl)nc1)S(C)(=O)=NC#N (configuration not stated) | 3 (≈ 12.3 µM) | 12.5 (≈ 51.3 µM) | 62.3 (≈ 256 µM) | 0.374 (≈ 1.53 µM) | – | – | – | – | – | – | 0.29 (≈ 1.19 µM) | – | – | – | – | 2.9 | 0.2 | 13.2 (≈ 54.2 µM) | 4.48 (≈ 18.4 µM) | – | – |
